{"source": "paper PMC10763047", "about": "(Chemical Science, 2023)", "key": {"p110α [1]": {"target": "p110α (Homo sapiens, UniProt P42336, E545K)", "sequence (P42336 whole entry E545K)": "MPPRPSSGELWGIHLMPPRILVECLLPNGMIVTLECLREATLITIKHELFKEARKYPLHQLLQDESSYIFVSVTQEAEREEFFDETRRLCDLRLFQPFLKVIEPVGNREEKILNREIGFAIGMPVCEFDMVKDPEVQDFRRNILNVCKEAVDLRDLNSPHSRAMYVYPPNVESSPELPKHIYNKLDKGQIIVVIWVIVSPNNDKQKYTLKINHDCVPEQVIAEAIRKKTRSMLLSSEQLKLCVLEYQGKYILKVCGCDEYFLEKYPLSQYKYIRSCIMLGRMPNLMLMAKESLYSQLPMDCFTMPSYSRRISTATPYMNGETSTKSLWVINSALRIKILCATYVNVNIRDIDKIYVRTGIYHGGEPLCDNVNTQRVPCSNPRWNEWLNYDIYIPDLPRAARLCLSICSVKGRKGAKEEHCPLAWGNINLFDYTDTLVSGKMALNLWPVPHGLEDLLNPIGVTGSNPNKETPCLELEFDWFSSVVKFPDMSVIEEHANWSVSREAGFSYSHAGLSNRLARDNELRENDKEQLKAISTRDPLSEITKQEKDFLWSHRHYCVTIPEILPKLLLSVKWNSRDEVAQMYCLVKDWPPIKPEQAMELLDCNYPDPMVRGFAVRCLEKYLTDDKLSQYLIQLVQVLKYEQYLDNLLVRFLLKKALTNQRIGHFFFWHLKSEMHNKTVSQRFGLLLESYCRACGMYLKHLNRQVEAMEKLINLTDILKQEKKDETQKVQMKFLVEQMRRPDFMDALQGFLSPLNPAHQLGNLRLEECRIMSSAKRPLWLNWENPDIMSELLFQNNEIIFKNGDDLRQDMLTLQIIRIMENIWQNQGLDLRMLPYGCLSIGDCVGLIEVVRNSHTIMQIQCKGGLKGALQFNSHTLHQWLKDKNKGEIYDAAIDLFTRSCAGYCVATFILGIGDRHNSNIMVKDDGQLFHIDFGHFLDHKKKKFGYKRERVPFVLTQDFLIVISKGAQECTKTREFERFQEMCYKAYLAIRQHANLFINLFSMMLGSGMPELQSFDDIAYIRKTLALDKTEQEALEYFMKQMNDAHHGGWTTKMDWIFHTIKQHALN", "sequence (P27986 whole entry partner)": "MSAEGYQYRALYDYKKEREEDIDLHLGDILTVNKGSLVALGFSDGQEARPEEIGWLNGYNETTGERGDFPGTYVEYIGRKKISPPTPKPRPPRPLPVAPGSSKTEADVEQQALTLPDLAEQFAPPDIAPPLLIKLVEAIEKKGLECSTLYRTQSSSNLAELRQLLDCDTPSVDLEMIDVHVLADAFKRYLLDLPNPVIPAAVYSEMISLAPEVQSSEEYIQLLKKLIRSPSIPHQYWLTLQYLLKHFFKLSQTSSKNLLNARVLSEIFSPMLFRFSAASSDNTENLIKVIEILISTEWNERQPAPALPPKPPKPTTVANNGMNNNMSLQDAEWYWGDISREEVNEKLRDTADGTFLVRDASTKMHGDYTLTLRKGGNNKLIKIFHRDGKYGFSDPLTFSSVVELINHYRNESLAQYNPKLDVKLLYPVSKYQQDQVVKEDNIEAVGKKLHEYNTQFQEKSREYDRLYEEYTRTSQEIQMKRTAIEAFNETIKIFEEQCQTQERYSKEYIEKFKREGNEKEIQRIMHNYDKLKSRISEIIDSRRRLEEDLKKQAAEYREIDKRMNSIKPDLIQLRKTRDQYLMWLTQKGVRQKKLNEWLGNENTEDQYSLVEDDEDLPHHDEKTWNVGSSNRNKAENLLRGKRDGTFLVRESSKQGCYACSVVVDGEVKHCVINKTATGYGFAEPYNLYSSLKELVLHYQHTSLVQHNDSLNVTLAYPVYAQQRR", "experiment": "Western blot of p110α degradation in MCF7 cells", "type": "cell-based", "details": "pretreatment before WJ112-14", "outline": "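MCF7 cells (p110α E545K) were exposed to test compound for 6 h, or 6 h and 24 h in some runs. Integrated PI3Kα western blot signals were normalised to α-tubulin and DMSO. SD came from biological triplicates at selected concentrations. Mechanistic runs used pretreatment with bortezomib, MLN4924 or TAK-243, a glutarimide-methylated CRBN-binding-dead analogue, and washout to follow p110α recovery.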"}, "p110α [2]": {"system": "p110α", "experiment": "Western blot of p110α degradation in a panel of cell lines", "type": "cell-based", "details": "MCF7 and T47D cell lines"}}, "data": [{"smiles": "NS(=O)(=O)OC[C@@H]1C[C@@H](n2ccc3c(N[C@H]4CCc5ccccc54)ncnc32)C[C@@H]1O", "note": "[MLN4924]", "values": [{"measurement": "rescue of p110α from WJ112-14 degradation by pretreatment", "setting": "p110α [1]", "value": "full rescue of p110α"}]}, {"smiles": "CC(C)C[C@H](NC(=O)[C@H](Cc1ccccc1)NC(=O)c1cnccn1)B(O)O", "note": "[bortezomib]", "values": [{"measurement": "rescue of p110α from WJ112-14 degradation by pretreatment", "setting": "p110α [1]", "value": "full rescue of p110α"}]}, {"smiles": "Cc1nc(-c2cn3c(n2)-c2ccc(-c4cnn(C(C)(C)C(N)=O)c4)cc2OCC3)n(C(C)C)n1", "note": "[taselisib]", "values": [{"measurement": "p110α degradation", "setting": "p110α [2]", "value": "inactive"}]}, {"smiles": "Nc1cccc2c1C(=O)N(C1CCC(=O)NC1=O)C2=O", "note": "(centres unmarked) [pomalidomide]", "values": [{"measurement": "rescue of p110α from WJ112-14 degradation by pretreatment", "setting": "p110α [1]", "value": "rescue of p110α"}]}, {"smiles": "NS(=O)(=O)OC[C@H]1C[C@@H](Nc2ccnc3cc(-c4cccc(SC(F)(F)F)c4)nn23)[C@H](O)[C@@H]1O", "note": "[TAK-243]", "values": [{"measurement": "rescue of p110α from WJ112-14 degradation by pretreatment", "setting": "p110α [1]", "value": "full rescue of p110α"}]}]}
